Test results as given in ChEMBL document CHEMBL1124475, “The thieno[3,2-c]pyridine and furo[3,2-c]pyridine rings: new pharmacophores with potential antipsychotic activity” (J Med Chem, 1989).
Active and inactive are the calls of the source. The rule behind the calls is not given here.

How the values were obtained:
Rattus norvegicus [1] = experiment: Blockade of apomorphine-induced stereotypy in rats when administered perorally; type: functional; details: po
[2] = molecular target: T1, Serotonin 1 (5-HT1) receptor (Rattus norvegicus, UniProt P28564+P30940+P19327+P28565); experiment: Ability to bind at 5-hydroxytryptamine 1 receptor of rat hippocampus by displacing [3H]5-HT; type: tissue-based
How it was run: (§1)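 Rat receptor radioligand displacement, five test-ligand concentrations used to calculate IC50, each assay in duplicate. Some compounds determined four times (in duplicate), with mean IC50 reported.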

[3] = molecular target: T2, Serotonin 2 (5-HT2) receptor (Rattus norvegicus, UniProt P30994+P08909+P14842); experiment: Ability to bind at 5-hydroxytryptamine 2 receptor of rat cortex by displacing [3H]spiperone
Rattus norvegicus [4] = experiment: Reversal of trifluoperazine-induced catalepsy in rats when administered perorally; Inactive; type: functional, organism-based
[5] = molecular target: T3, Adrenergic receptor alpha-1 (Rattus norvegicus, UniProt P15823+P23944+P43140); experiment: Ability to bind at Alpha-1 adrenergic receptor by displacing [3H]WB-4101; type: protein assay
T3 sequence (P15823 whole entry): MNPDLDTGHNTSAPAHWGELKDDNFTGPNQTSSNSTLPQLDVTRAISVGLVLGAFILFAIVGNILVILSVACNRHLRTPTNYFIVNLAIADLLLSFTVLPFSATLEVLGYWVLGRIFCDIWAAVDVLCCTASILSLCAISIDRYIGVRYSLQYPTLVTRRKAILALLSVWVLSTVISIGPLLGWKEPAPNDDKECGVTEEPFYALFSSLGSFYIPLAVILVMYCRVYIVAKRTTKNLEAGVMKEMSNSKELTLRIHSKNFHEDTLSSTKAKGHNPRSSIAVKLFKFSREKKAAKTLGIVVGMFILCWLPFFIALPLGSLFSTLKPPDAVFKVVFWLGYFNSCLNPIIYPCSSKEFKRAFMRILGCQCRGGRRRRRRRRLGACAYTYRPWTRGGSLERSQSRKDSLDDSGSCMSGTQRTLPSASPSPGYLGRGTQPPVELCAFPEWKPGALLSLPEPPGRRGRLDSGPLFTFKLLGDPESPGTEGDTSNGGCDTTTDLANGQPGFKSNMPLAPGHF
T3 sequence (P23944 whole entry): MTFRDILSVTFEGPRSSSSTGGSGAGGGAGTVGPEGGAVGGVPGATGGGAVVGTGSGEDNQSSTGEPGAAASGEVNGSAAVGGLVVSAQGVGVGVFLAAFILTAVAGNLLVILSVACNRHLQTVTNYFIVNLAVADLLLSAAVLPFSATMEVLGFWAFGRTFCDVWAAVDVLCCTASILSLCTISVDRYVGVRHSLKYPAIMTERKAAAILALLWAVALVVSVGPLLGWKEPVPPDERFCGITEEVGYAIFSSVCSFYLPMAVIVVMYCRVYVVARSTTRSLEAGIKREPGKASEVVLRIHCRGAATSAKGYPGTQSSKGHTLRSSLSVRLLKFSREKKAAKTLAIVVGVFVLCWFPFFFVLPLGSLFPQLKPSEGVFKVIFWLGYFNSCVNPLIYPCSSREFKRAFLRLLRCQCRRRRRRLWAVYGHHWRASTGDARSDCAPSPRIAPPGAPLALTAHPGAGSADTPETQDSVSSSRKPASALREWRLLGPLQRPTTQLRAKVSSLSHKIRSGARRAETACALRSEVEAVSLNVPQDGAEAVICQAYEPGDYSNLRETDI
T3 sequence (P43140 whole entry): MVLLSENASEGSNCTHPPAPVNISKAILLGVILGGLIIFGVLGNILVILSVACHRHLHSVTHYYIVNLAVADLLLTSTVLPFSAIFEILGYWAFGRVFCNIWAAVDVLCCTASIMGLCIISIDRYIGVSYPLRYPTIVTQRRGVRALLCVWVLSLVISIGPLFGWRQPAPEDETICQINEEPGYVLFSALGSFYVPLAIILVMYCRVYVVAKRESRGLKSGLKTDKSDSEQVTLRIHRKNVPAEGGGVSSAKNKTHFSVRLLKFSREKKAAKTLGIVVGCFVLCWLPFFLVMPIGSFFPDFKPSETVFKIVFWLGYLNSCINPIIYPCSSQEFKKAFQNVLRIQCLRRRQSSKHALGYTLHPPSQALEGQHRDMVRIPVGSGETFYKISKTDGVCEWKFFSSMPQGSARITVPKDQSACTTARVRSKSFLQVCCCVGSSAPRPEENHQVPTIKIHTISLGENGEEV

D(2) dopamine receptor [6] = molecular target: T4, D(2) dopamine receptor (Rattus norvegicus, UniProt P61169); experiment: Ability to bind at dopamine receptor D2 of rat corpus striatum by displacing [3H]spiperone
T4 sequence (P61169 whole entry): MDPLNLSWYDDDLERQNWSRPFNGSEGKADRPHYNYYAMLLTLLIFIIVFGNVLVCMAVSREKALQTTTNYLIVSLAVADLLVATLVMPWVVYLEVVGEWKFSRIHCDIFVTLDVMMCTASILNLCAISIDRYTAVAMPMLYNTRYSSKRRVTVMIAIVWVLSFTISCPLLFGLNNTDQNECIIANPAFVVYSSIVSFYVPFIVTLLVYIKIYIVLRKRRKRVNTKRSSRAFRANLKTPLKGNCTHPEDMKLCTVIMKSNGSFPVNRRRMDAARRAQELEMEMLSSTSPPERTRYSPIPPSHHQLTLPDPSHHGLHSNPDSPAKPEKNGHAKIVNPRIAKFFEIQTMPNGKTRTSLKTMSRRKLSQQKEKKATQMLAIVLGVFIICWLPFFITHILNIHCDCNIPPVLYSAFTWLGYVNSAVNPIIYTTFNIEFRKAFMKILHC

Rattus norvegicus [7] = experiment: Conditioned avoidance response (CAR) when administered perorally; type: functional; details: po
Rattus norvegicus [8] = experiment: Blockade of Sidman-avoidance activity in rats when administered perorally; Inactive; type: functional, organism-based
How it was run: (§2)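 Rats trained in once-daily Sidman sessions until stable; non-learners after 3 days replaced. Twelve rats dosed 30 min before session. Each rat compared with mean of its previous three drug-free days by paired t test. Testing continued to minimally effective dose; maximum usually 100 mg/kg. MED is mean over 12 animals.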

[9] = molecular target: T2, Serotonin 2 (5-HT2) receptor; experiment: Ability to bind at serotonin 5-hydroxytryptamine 2 receptors of rat cortex by displacing [3H]spiperone
Rattus norvegicus [10] = experiment: Induction of catalepsy in rats when administered perorally and maximum dose examined was 4 times the ED50 value established in CAR; Inactive; type: functional, organism-based
D(2) dopamine receptor [11] = molecular target: T4, D(2) dopamine receptor; experiment: Ability to bind at Dopamine receptor D2 of rat corpus striatum by displacing [3H]spiperone; how it was run: as §1
[12] = molecular target: T3, Adrenergic receptor alpha-1; experiment: Ability to bind at alpha-1 adrenergic receptor by displacing [3H]WB-4101; type: protein assay; how it was run: as §1
Mus musculus = experiment: Blockade of apomorphine-induced climbing in mice when administered perorally; type: functional
How it was run: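 Male mice habituated 30 min in individual cages, then dosed orally (distilled H2O or 0.5% Methocel suspension, 10 mL/kg) or vehicle. Apomorphine 1.5 mg/kg sc given 30 min later. Climbing scored at 10, 20, 30 min post-apomorphine. At least five animals per dose, maximum 100 mg/kg.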

Rattus norvegicus [13] = experiment: Spontaneous discharge activity of individual dopaminergic neurons in the ventral tegmentum neurons (A10 DA cells) when administered intravenously at a dose of 0.1-6.3 mg/kg in anesthetized male Sprague-Dawley rats; (excitatory); type: functional; details: A10DA, iv
Rattus norvegicus [14] = experiment: spontaneous discharge activity of individual noradrenergic neurons in the locus coeruleus (LC) when administered intravenously in anesthetized male Sprague-Dawley rats; (excitatory); type: functional; details: iv
Rattus norvegicus [15] = experiment: Spontaneous discharge activity of individual dopaminergic neurons in the substantia nigra (A9 DA cells) when administered intravenously at a dose of 0.1-6.3 mg/kg in anesthetized male Sprague-Dawley rats; (excitatory); type: functional; details: A9DA, iv
Rattus norvegicus [16] = experiment: Spontaneous discharge activity of individual serotonergic neurons in the dorsal raphe (DR) nucleus when administered intravenously in anesthetized male Sprague-Dawley rats; (inhibitory); type: functional; details: iv
Rattus norvegicus [17] = experiment: Blockade of Sidman-avoidance activity in rats when administered perorally; type: functional; how it was run: as §2
Rattus norvegicus [18] = experiment: Approximate effective dose (AED) in inhibition of spontaneous motor activity when administered perorally; type: functional
How it was run: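 Three groups of five animals, each group at a different dose. Mean log activity count per group compared with vehicle controls, and the difference plotted against log dose. AED taken at the dose giving a 0.3 log-unit (about 2-fold) difference from control.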

[19] = molecular target: T5, Adrenergic receptor alpha-2 (Rattus norvegicus, UniProt P22086+P19328+P22909); experiment: Ability to bind at alpha-2 adrenergic receptor by displacing [3H]clonidine; type: protein assay
T5 sequence (P22086 whole entry): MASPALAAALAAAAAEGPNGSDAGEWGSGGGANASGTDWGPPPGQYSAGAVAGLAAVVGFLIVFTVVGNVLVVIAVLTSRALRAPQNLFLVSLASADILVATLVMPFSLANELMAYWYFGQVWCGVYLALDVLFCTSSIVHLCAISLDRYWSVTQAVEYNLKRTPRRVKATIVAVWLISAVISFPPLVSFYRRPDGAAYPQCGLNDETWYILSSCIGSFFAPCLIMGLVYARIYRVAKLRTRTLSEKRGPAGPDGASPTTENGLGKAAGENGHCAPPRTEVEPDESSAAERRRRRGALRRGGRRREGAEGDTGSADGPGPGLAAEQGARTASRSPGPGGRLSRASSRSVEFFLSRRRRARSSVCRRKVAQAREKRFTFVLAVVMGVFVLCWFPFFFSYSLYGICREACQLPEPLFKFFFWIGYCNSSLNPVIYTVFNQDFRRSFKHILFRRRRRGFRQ
T5 sequence (P19328 whole entry): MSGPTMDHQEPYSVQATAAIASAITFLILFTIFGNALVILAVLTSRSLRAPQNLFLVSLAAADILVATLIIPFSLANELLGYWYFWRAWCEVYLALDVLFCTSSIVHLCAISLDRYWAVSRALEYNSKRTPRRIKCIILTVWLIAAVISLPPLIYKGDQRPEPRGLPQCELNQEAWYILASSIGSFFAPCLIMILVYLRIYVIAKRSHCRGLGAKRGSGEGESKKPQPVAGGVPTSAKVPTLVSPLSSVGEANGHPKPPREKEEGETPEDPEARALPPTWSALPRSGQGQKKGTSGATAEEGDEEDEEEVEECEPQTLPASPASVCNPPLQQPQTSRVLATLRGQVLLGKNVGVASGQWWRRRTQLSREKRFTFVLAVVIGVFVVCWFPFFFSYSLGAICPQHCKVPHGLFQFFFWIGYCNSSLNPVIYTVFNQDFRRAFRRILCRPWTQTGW
T5 sequence (P22909 whole entry): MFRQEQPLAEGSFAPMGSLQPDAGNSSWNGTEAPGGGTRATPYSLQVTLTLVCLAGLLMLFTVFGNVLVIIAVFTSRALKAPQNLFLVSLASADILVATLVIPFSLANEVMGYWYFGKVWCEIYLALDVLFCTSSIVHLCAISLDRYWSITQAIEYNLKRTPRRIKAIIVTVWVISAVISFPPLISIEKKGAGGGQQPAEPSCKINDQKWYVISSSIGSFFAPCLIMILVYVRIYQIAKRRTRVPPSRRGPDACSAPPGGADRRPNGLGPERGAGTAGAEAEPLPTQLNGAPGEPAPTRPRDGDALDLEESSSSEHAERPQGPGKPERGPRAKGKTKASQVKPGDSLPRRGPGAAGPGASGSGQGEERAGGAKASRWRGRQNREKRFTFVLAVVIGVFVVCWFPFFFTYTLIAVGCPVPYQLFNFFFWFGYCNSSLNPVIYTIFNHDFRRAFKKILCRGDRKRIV

[20] = molecular target: T1, Serotonin 1 (5-HT1) receptor; experiment: Ability to bind at serotonin 5-hydroxytryptamine 1 receptor of rat hippocampus by displacing [3H]5-HT; type: tissue-based

IC50 [2]	SMILES	ED50 (Rattus norvegicus [1])	ED50 (Rattus norvegicus [7])	IC50 [9]	IC50 (D(2) dopamine receptor [11])	IC50 [12]	AED (Rattus norvegicus [18])	IC50 [19]	other results
3.7 nM	Cl.O=C1SC2(CCCC2)C(=O)N1CCCCN1CCN(c2nccc3ccsc23)CC1	46.7 mg/kg	43.1 mg/kg	–	–	–	–	–	IC50 [3]: 20.2 nM; ED50 (Rattus norvegicus [4]): inactive; IC50 [5]: 36.8 nM; IC50 (D(2) dopamine receptor [6]): 418 nM; MED50 (Rattus norvegicus [8]): inactive
5.7 nM	CC1(C)CC(=O)N(CCCCN2CCN(c3nccc4sccc34)CC2)C(=O)C1.Cl	39.7 mg/kg	6 mg/kg	3 nM	115 nM	18.8 nM	–	–	ED50 (Rattus norvegicus [10]): inactive; MED50 (Mus musculus): 10 mg/kg; ED25 (Rattus norvegicus [13]): 0.05 mg/kg; ED25 (Rattus norvegicus [14]): 0.06 mg/kg; ED25 (Rattus norvegicus [15]): 0.086 mg/kg; ED50 (Rattus norvegicus [16]): 0.042 mg/kg; MED50 (Rattus norvegicus [17]): 50 mg/kg
–	Cl.c1cc2occc2c(N2CCNCC2)n1	–	7.3 mg/kg	377 nM	> 1000 nM	426 nM	10.7 mg/kg	144 nM	IC50 [20]: 150 nM

SMILES	IC50 [2]	ED50 (Rattus norvegicus [1])	ED50 (Rattus norvegicus [7])	IC50 [9]	IC50 (D(2) dopamine receptor [11])	IC50 [12]	AED (Rattus norvegicus [18])	IC50 [19]	other results
Cl.c1cc2sccc2c(N2CCNCC2)n1	71.3 nM	–	28.6 mg/kg	141 nM	> 1000 nM	139 nM	20.9 mg/kg	113 nM	–
